In ChEMBL document CHEMBL1154674, “Synthesis and evaluation of three 18F-labeled aminophenylbenzothiazoles as amyloid imaging agents” (J Med Chem, 2009):
Each block holds one compound with its values, some of them ahead of it.

What was measured:
Type in all cases: ADME, organism-based
[1] = tested on: Heart; assay: Biodistribution in NMRI mouse heart assessed per gram of tissue at 3.7 MBq/mL, iv after 2 mins by gamma counting; settings: in vivo
Outline: (§1)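 Male NMRI mice (30-40 g) under isoflurane (1.5-2.5% in oxygen) got 0.1 mL of HPLC-purified tracer diluted with 0.9% NaCl to 3.7 MBq/mL (ethanol ≤10%) via tail vein. Mice were decapitated at 2 or 60 min p.i., and organs, blood and urine were weighed and γ-counted. Values are background-corrected %ID or %ID/g, with blood mass taken as 7% of body mass.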

[2] = tested on: Lung; assay: Biodistribution in NMRI mouse lung at 3.7 MBq/mL, iv after 60 mins by gamma counting; settings: in vivo, 1 h; outline: as §1
[3] = Biodistribution in NMRI mouse cerebrum assessed per gram of tissue at 3.7 MBq/mL, iv after 2 mins by gamma counting; settings: in vivo; outline: as §1
[4] = tested on: Blood; assay: Biodistribution in NMRI mouse blood at 3.7 MBq/mL, iv after 2 mins by gamma counting; settings: in vivo; outline: as §1
[5] = Biodistribution in NMRI mouse cerebrum assessed per gram of tissue at 3.7 MBq/mL, iv after 60 mins by gamma counting; settings: in vivo, 1 h; outline: as §1
[6] = tested on: Cerebellum; assay: Biodistribution in NMRI mouse cerebellum assessed per gram of tissue at 3.7 MBq/mL, iv after 2 mins by gamma counting; settings: in vivo; outline: as §1
[7] = tested on: Heart; assay: Drug level in NMRI mouse heart assessed as standard uptake value at 3.7 MBq/mL, iv after 2 mins by gamma counting; settings: in vivo
Outline: (§2)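 Male NMRI mice (30-40 g) were anaesthetised with isoflurane. Each received 0.1 mL of HPLC-purified tracer, diluted in 0.9% NaCl to 3.7 MBq/mL (ethanol ≤10%), via a tail vein. Mice were decapitated at 2 or 60 min. Organs were dissected, weighed and γ-counted with background correction. SUV = (organ cpm/organ weight)/(total recovered counts/body weight). Blood mass was taken as 7% of body mass.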

[8] = Biodistribution in NMRI mouse spleen/pancreas assessed per gram of tissue at 3.7 MBq/mL, iv after 60 mins by gamma counting; settings: in vivo, 1 h; outline: as §1
[9] = tested on: Intestine; assay: Biodistribution in NMRI mouse intestine at 3.7 MBq/mL, iv after 2 mins by gamma counting; settings: in vivo; outline: as §1
[10] = tested on: Cerebellum; assay: Biodistribution in NMRI mouse cerebellum assessed per gram of tissue at 3.7 MBq/mL, iv after 60 mins by gamma counting; settings: in vivo, 1 h; outline: as §1
[11] = tested on: Heart; assay: Biodistribution in NMRI mouse heart assessed per gram of tissue at 3.7 MBq/mL, iv after 60 mins by gamma counting; settings: in vivo, 1 h; outline: as §1
[12] = tested on: Cerebellum; assay: Drug level in NMRI mouse cerebellum assessed as standard uptake value at 3.7 MBq/mL, iv after 60 mins by gamma counting; settings: in vivo, 1 h; outline: as §2
[13] = tested on: Liver; assay: Biodistribution in NMRI mouse liver assessed per gram of tissue at 3.7 MBq/mL, iv after 60 mins by gamma counting; settings: in vivo, 1 h; outline: as §1
[14] = tested on: Lung; assay: Biodistribution in NMRI mouse lung at 3.7 MBq/mL, iv after 2 mins by gamma counting; settings: in vivo; outline: as §1
[15] = tested on: Lung; assay: Drug level in NMRI mouse lung assessed as standard uptake value at 3.7 MBq/mL, iv after 2 mins by gamma counting; settings: in vivo; outline: as §2
[16] = tested on: Intestine; assay: Biodistribution in NMRI mouse intestine at 3.7 MBq/mL, iv after 60 mins by gamma counting; settings: in vivo, 1 h; outline: as §1
[17] = tested on: Kidney; assay: Drug level in NMRI mouse kidney assessed as standard uptake value at 3.7 MBq/mL, iv after 2 mins by gamma counting; settings: in vivo; outline: as §2
[18] = tested on: Blood; assay: Biodistribution in NMRI mouse blood assessed per gram of tissue at 3.7 MBq/mL, iv after 60 mins by gamma counting; settings: in vivo, 1 h; outline: as §1
[19] = tested on: Cerebellum; assay: Drug level in NMRI mouse cerebellum assessed as standard uptake value at 3.7 MBq/mL, iv after 2 mins by gamma counting; settings: in vivo; outline: as §2
[20] = tested on: Heart; assay: Biodistribution in NMRI mouse heart at 3.7 MBq/mL, iv after 60 mins by gamma counting; settings: in vivo, 1 h; outline: as §1
[21] = tested on: Kidney; assay: Drug level in NMRI mouse kidney assessed as standard uptake value at 3.7 MBq/mL, iv after 60 mins by gamma counting; settings: in vivo, 1 h; outline: as §2
[22] = tested on: Liver; assay: Biodistribution in NMRI mouse liver at 3.7 MBq/mL, iv after 60 mins by gamma counting; settings: in vivo, 1 h; outline: as §1
[23] = tested on: Blood; assay: Drug level in NMRI mouse blood assessed as standard uptake value at 3.7 MBq/mL, iv after 60 mins by gamma counting; settings: in vivo, 1 h; outline: as §2
[24] = Biodistribution in NMRI mouse spleen/pancreas assessed per gram of tissue at 3.7 MBq/mL, iv after 2 mins by gamma counting; settings: in vivo; outline: as §1
[25] = tested on: Heart; assay: Drug level in NMRI mouse heart assessed as standard uptake value at 3.7 MBq/mL, iv after 60 mins by gamma counting; settings: in vivo, 1 h; outline: as §2
[26] = tested on: Kidney; assay: Biodistribution in NMRI mouse kidney at 3.7 MBq/mL, iv after 2 mins by gamma counting; settings: in vivo; outline: as §1
[27] = tested on: Liver; assay: Drug level in NMRI mouse liver assessed as standard uptake value at 3.7 MBq/mL, iv after 60 mins by gamma counting; settings: in vivo, 1 h; outline: as §2
[28] = tested on: Lung; assay: Drug level in NMRI mouse lung assessed as standard uptake value at 3.7 MBq/mL, iv after 60 mins by gamma counting; settings: in vivo, 1 h; outline: as §2
[29] = tested on: Lung; assay: Biodistribution in NMRI mouse lung assessed per gram of tissue at 3.7 MBq/mL, iv after 60 mins by gamma counting; settings: in vivo, 1 h; outline: as §1
[30] = tested on: Blood; assay: Biodistribution in NMRI mouse blood at 3.7 MBq/mL, iv after 60 mins by gamma counting; settings: in vivo, 1 h; outline: as §1
[31] = tested on: Cerebellum; assay: Biodistribution in NMRI mouse cerebellum at 3.7 MBq/mL, iv after 2 mins by gamma counting; settings: in vivo; outline: as §1
[32] = tested on: Kidney; assay: Biodistribution in NMRI mouse kidney assessed per gram of tissue at 3.7 MBq/mL, iv after 2 mins by gamma counting; settings: in vivo; outline: as §1
[33] = Biodistribution in NMRI mouse spleen/pancreas at 3.7 MBq/mL, iv after 2 mins by gamma counting; settings: in vivo; outline: as §1
[34] = Drug level in NMRI mouse spleen/pancreas assessed as standard uptake value at 3.7 MBq/mL, iv after 2 mins by gamma counting; settings: in vivo; outline: as §2
[35] = tested on: Liver; assay: Biodistribution in NMRI mouse liver at 3.7 MBq/mL, iv after 2 mins by gamma counting; settings: in vivo; outline: as §1
[36] = Drug level in NMRI mouse cerebrum assessed as standard uptake value at 3.7 MBq/mL, iv after 2 mins by gamma counting; settings: in vivo; outline: as §2
[37] = Biodistribution in NMRI mouse cerebrum at 3.7 MBq/mL, iv after 60 mins by gamma counting; settings: in vivo, 1 h; outline: as §1
[38] = tested on: Kidney; assay: Biodistribution in NMRI mouse kidney at 3.7 MBq/mL, iv after 60 mins by gamma counting; settings: in vivo, 1 h; outline: as §1
[39] = Biodistribution in NMRI mouse cerebrum at 3.7 MBq/mL, iv after 2 mins by gamma counting; settings: in vivo; outline: as §1
[40] = tested on: Kidney; assay: Biodistribution in NMRI mouse kidney assessed per gram of tissue at 3.7 MBq/mL, iv after 60 mins by gamma counting; settings: in vivo, 1 h; outline: as §1
[41] = tested on: Cerebellum; assay: Biodistribution in NMRI mouse cerebellum at 3.7 MBq/mL, iv after 60 mins by gamma counting; settings: in vivo, 1 h; outline: as §1
[42] = tested on: Liver; assay: Drug level in NMRI mouse liver assessed as standard uptake value at 3.7 MBq/mL, iv after 2 mins by gamma counting; settings: in vivo; outline: as §2
[43] = tested on: Liver; assay: Biodistribution in NMRI mouse liver assessed per gram of tissue at 3.7 MBq/mL, iv after 2 mins by gamma counting; settings: in vivo

Drug uptake [1]: 5.8%
Drug uptake [2]: 0.3%
Drug uptake [3]: 12.13%
Drug uptake [4]: 1.5%
Drug uptake [5]: 1.39%
Drug uptake [6]: 11.76%
SUV [7]: 2
Drug uptake [8]: 0.9%
Drug uptake [9]: 11%
Drug uptake [10]: 1.26%
Drug uptake [11]: 1%
SUV [12]: 0.44
Drug uptake [13]: 8.3%
Drug uptake [14]: 1.8%
SUV [15]: 2.5
Drug uptake [16]: 37.2%
SUV [17]: 4.3
Drug uptake [18]: 0.9%
SUV [19]: 3.97
Drug uptake [20]: 0.2%
SUV [21]: 1.6
Drug uptake [22]: 17.5%
SUV [23]: 0.3
Drug uptake [24]: 5.9%
SUV [25]: 0.4
Drug uptake [26]: 8.2%
SUV [27]: 2.8
SUV [28]: 0.5
Drug uptake [29]: 1.4%
Drug uptake [30]: 2.2%
Drug uptake [31]: 1.19%
Drug uptake [32]: 12.6%
Drug uptake [33]: 1.4%
SUV [34]: 2
Drug uptake [35]: 42.4%
SUV [36]: 4.1
Drug uptake [37]: 0.44%
Drug uptake [38]: 3.2%
Drug uptake [39]: 3.42%
Drug uptake [40]: 4.6%
Drug uptake [41]: 0.12%
SUV [42]: 7
Structure (SMILES): CNc1ccc2nc(-c3ccc([18F])cc3)sc2c1

Drug uptake [1]: 7.4%
Drug uptake [2]: 0.6%
Drug uptake [3]: 8.84%
Drug uptake [4]: 2.8%
Drug uptake [43]: 18.9%
Drug uptake [5]: 1.94%
Drug uptake [6]: 9.23%
SUV [7]: 2.7
Drug uptake [8]: 1%
Drug uptake [9]: 10%
Drug uptake [10]: 2.24%
Drug uptake [11]: 1.3%
SUV [12]: 0.83
Drug uptake [13]: 8%
Drug uptake [14]: 2.2%
SUV [15]: 2.9
Drug uptake [16]: 28%
SUV [17]: 4.3
Drug uptake [18]: 0.9%
SUV [19]: 3.35
Drug uptake [20]: 0.2%
SUV [21]: 2.4
Drug uptake [22]: 18.9%
SUV [23]: 0.3
Drug uptake [24]: 5.5%
SUV [25]: 0.5
Drug uptake [26]: 8.5%
SUV [27]: 3
SUV [28]: 0.7
Drug uptake [29]: 1.9%
Drug uptake [30]: 2.4%
Drug uptake [31]: 0.77%
Drug uptake [32]: 11.7%
Drug uptake [33]: 1.5%
SUV [34]: 2
Drug uptake [35]: 41.9%
SUV [36]: 3.2
Drug uptake [37]: 0.65%
Drug uptake [38]: 4.8%
Drug uptake [39]: 2.95%
Drug uptake [40]: 6.5%
Drug uptake [41]: 0.22%
SUV [42]: 6.8
Structure (SMILES): CN(C)c1ccc2nc(-c3ccc([18F])cc3)sc2c1

Drug uptake [1]: 5.9%
Drug uptake [2]: 0.3%
Drug uptake [3]: 13.97%
Drug uptake [4]: 5.3%
Drug uptake [43]: 20%
Drug uptake [5]: 0.97%
Drug uptake [6]: 15.48%
SUV [7]: 1.9
Drug uptake [8]: 1.1%
Drug uptake [9]: 11.1%
Drug uptake [10]: 1.34%
Drug uptake [11]: 0.7%
SUV [12]: 0.42
Drug uptake [13]: 5.6%
Drug uptake [14]: 2%
SUV [15]: 2.8
Drug uptake [16]: 68.6%
Drug uptake [18]: 0.6%
SUV [19]: 4.96
Drug uptake [20]: 0.1%
SUV [21]: 0.6
Drug uptake [22]: 10.7%
SUV [23]: 0.2
Drug uptake [24]: 6.8%
SUV [25]: 0.2
Drug uptake [26]: 8.3%
SUV [27]: 1.8
SUV [28]: 0.4
Drug uptake [29]: 1.2%
Drug uptake [30]: 1.3%
Drug uptake [31]: 1.74%
Drug uptake [32]: 13.3%
Drug uptake [33]: 1.4%
SUV [34]: 2.2
Drug uptake [35]: 39.8%
SUV [36]: 4.47
Drug uptake [37]: 0.32%
Drug uptake [38]: 1%
Drug uptake [39]: 4.56%
Drug uptake [40]: 1.8%
Drug uptake [41]: 0.17%
SUV [42]: 6.4
Structure (SMILES): Nc1ccc2nc(-c3ccc([18F])cc3)sc2c1

Drug uptake [1]: 4.2%
Drug uptake [2]: 0.3%
Drug uptake [3]: 3.6%
Drug uptake [4]: 7.9%
Drug uptake [43]: 7.9%
Drug uptake [5]: 0.6%
Drug uptake [6]: 1.6%
SUV [7]: 1.5
Drug uptake [8]: 0.7%
Drug uptake [9]: 12%
Drug uptake [10]: 0.31%
Drug uptake [11]: 2.1%
SUV [12]: 0.11
Drug uptake [13]: 5%
Drug uptake [14]: 0.9%
SUV [15]: 1.3
Drug uptake [16]: 42.5%
SUV [17]: 7.4
Drug uptake [18]: 1.1%
SUV [19]: 0.59
Drug uptake [20]: 0.3%
SUV [21]: 3.3
Drug uptake [22]: 9.8%
SUV [23]: 0.4
Drug uptake [24]: 4.7%
SUV [25]: 0.7
Drug uptake [26]: 10.3%
SUV [28]: 0.4
Drug uptake [29]: 1.3%
Drug uptake [30]: 2.7%
Drug uptake [31]: 0.17%
Drug uptake [32]: 19.9%
Drug uptake [33]: 0.6%
Drug uptake [35]: 15.6%
SUV [36]: 1.33
Drug uptake [37]: 0.18%
Drug uptake [38]: 4.8%
Drug uptake [39]: 1.08%
Drug uptake [40]: 9.1%
Drug uptake [41]: 0.03%
SUV [42]: 2.9
Structure (SMILES): [11CH3]Nc1ccc(-c2nc3ccc(O)cc3s2)cc1 [PITTSBURGH COMPOUND B]
